For orientation: inhibition means the share of the control response that was lost under treatment. The GI50 is the concentration giving 50% growth inhibition.

The structures appear in SMILES notation. Bounds are passed on as bounds.

Experiment [1] deals with HCT-116 cells. As to the kind of experiment: Cell cycle assay. The note with it: HCT-116, 5 and 10 μM, 24 h. The experiment is classed as cell-based, human. Summed up:
(§1)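 Cells were seeded in 10 cm dishes at 7 × 10^5 (control, 24 h) or 4 × 10^5 (48 and 72 h) per dish and left 24 h at 37 °C. They were then treated with test compound at 5 or 10 μM for 24 h. Floating and trypsinised cells were pooled, PBS-washed, held in cold hypotonic fluorochrome solution overnight at 4 °C in the dark, and analysed by flow cytometry (three internal repeats).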

The test system of experiment [2] is MCF-7 cells. The experiment can be described thus: Cell cycle assay. In kind it is cell-based, human. Particulars: 24 h; for accumulation of events in G2/M phase: control 11%. Summed up:
as §1

The subject of experiment [3] is PARP-1 in HCT-116 cells. As to the kind of experiment: Western blot of whole and cleaved PARP, HCT-116. Particulars: HCT-116, 5 and 10 μM, 24 h. The experiment is classed as cell-based, human. Summed up: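 HCT-116 cells were seeded at 1–2 × 10^6 per dish, attached for 24 h, then exposed to test compound at 5 or 10 μM for 24 h. Lysate protein was measured by Bradford assay, and 50 μg per sample was run on SDS-PAGE and blotted to nitrocellulose. Blots were probed for PARP-1, with GAPDH as loading control, and quantified by densitometry. Data are mean ± SD of three independent experiments, analysed by ANOVA with Dunnett's test.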
(A western blot detects proteins with antibodies after separation by electrophoresis.)

Experiment [4] deals with MCF-7 cells. As to the kind of experiment: Cell count assay, MCF-7. The experiment is classed as cell-based. The note with it: Homo sapiens, MCF7, 72 h, read-out: growth inhibition, cell count. In short, it runs like this:
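Cancer lines were grown in RPMI 1640 with 10% FBS and 1% glutamine at 37 °C/5% CO2, at ≤30 passages. Cells were seeded at 2 × 10^4 per well in 6-well plates and exposed to test compound at 5 or 10 μM for 72 h. Cells were counted by haemocytometer and expressed as % of control (mean ± SD), from 2 independent experiments in triplicate.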

Experiment [5] relates to MCF-7 breast cancer cells. The experiment can be described thus: MTT cell viability assay, MCF-7. The experiment is classed as cell-based, human. Summed up:
(§2)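 Cells were seeded at 3 × 10^3 per well and grown for 24 h at 37 °C/5% CO2. A T0 plate was read at dosing and the others after 72 h. MTT (5 mg mL−1 in PBS) was added for 2.5 h, formazan dissolved in DMSO, and absorbance read at 550 nm. GI50 was interpolated, in triplicate. SI compares MRC-5 with cancer-line activity.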

The subject of experiment [6] is caspases 3 and 7 in HCT-116 cells. As to the kind of experiment: Caspase-3/7 activity assay, HCT-116. In kind it is cell-based, human. Particulars: HCT-116, 5 and 10 μM, 72 h. Summed up: (§3)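 Cells kept in log growth (passaged twice weekly, 37 °C/5% CO2, ≤30 passages) were seeded at 3 × 10^3 per well in opaque white 96-well plates and allowed 24 h at 37 °C. Test compound was added at 5 and 10 μM from fresh 10 mM DMSO stocks for 72 h. Homogeneous caspase-3/7 reagent was added and mixed at 300–500 rpm for 30 s. After 30 min at room temperature, fluorescence was read at 499 nm and 521 nm. Experiments were run in triplicate and reported as mean ± SD.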

Experiment [7] concerns ERK1/2. As to the kind of experiment: Preliminary ERK1/2 inhibition experiments.
The subject of experiment [8] is MRC-5 fibroblasts. The experiment can be described thus: MTT cell viability assay, MRC-5 normal fibroblasts. The experiment is classed as cell-based, human. Summed up: as §2
In general terms: Tetrazolium dyes change colour on reduction, which living cells bring about.

Experiment [9] deals with caspases 3 and 7 in MCF-7 cells. The experiment can be described thus: Caspase-3/7 activity assay, MCF-7. The experiment is classed as cell-based, human. Particulars: MCF-7, 5 and 10 μM, 72 h. In short, it runs like this:
as §3

For experiment [10], the system named is HCT-116 colorectal carcinoma cells. The experiment can be described thus: MTT cell viability assay, HCT-116. The experiment is classed as cell-based, human. In short, it runs like this:
as §2

Experiment [11] concerns HCT-116 cells. As to the kind of experiment: Clonogenic assay, HCT-116 colony formation. Particulars: 24 h exposure, second group, printed as HCT-116. In kind it is cell-based, human. In short, it runs like this: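 HCT-116 cells (RPMI 1640, 10% FBS, 1% glutamine) were seeded at 400 per well in 6-well plates and left to attach for 24 h. They were given test compound at 5 or 10 μM for 24 h, with medium alone as control. Cells were then washed with cold PBS and grown in fresh medium at 37 °C until control colonies reached ≥50 cells. Colonies were methanol-fixed, stained with 0.05% methylene blue and counted. Survival fraction is % of control, from five independent trials (n = 2 each).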

In the case of `Cc1cccc(C=NNc2nc(-c3ccc(C#N)cc3)cs2)c1O` [Compound 3f, 2-(2-(2-Hydroxy-3-methylbenzylidene) hydrazinyl)-4-(4-cyanophenyl) thiazole], the Pre-G1 events in [1] was 5–8%. The “accumulation of events in G2/M phase” value came out at 23% in experiment [2] (MCF-7, 5 μM) and 28% in experiment [2] (MCF-7, 10 μM). Moreover, the pre-G1 cell populations entry in [2] (MCF-7, 5 and 10 μM) is listed as “negligible”. Besides, the PARP-1 cleavage entry in experiment [3] was “induces concentration-dependent PARP-1 cleavage”. For the same compound, the “whole PARP expression” value in experiment [3] was “down-regulation of whole PARP”. The inhibition at 5 µM in [4] fell in the range of 55 to 60%. The inhibition at 10 µM in [4] is 100%. For the same compound, the 50% growth inhibitory concentration (GI50) was 1e-06 ± 4e-07 M in experiment [5] (Homo sapiens, MCF7, 72 h, read-out: GI50 values (M) mean ± SD, MCF-7); 1.73e-05 ± 7e-07 M in experiment [8] (Homo sapiens, MRC5, 72 h, read-out: GI50 values (M) mean ± SD, MRC-5); 1.6e-06 ± 1e-07 M in experiment [10] (Homo sapiens, HCT-116, 72 h, read-out: GI50 values (M) mean ± SD, HCT-116). In addition, the “Selectivity indices (SI), MCF-7” value in experiment [5] (MCF-7 versus MRC-5 fibroblasts) was found to be 17.3. Also, the “caspase 3 and 7 activation” value in experiment [6] and in experiment [9] was “Significant dose-dependent caspase activation” each time. The ERK1/2 inhibition entry in [7] is reported as “showed ERK1/2 inhibition”. Besides, in experiment [8] (cancer cell line not given), the “SI over MRC-5 fibroblasts” value is given as > 10. Besides, the “more active against the carcinoma cell lines than MRC-5” value in [8] (selectivity over MRC-5) is > 10 ×. The “Selectivity indices (SI), HCT-116” value in experiment [10] (HCT-116 versus MRC-5 fibroblasts) is 10.8. Further, in [11] (5 μM), the “inhibition of colony formation” value is given as “completely inhibiting colony formation”. The colony formation result in experiment [11] (10 μM) is “completely inhibiting colony formation”.
